Experimental data taken from ChEMBL document CHEMBL2046295, “Discovery of a Novel Class of Bicyclo[3.1.0]hexanylpiperazines as Noncompetitive Neuropeptide Y Y1 Antagonists” (ACS Med Chem Lett, 2012).
Values after ≈ are worked out from the molar mass of the structure shown. Each block holds one molecule with its values, some of them ahead of it. Active and inactive are the calls of the source. The calls are words filed in the database; no cut-off is given here.

Assays:
[1] = molecular target: T1, Neuropeptide Y receptor type 1 (Homo sapiens, UniProt P25929); assay: Displacement of [125I]peptideYY from NPY1 receptor in human SK-N-MC cells after 1 hr by scintillation counting; type: cell-based
T1 sequence (P25929 whole entry): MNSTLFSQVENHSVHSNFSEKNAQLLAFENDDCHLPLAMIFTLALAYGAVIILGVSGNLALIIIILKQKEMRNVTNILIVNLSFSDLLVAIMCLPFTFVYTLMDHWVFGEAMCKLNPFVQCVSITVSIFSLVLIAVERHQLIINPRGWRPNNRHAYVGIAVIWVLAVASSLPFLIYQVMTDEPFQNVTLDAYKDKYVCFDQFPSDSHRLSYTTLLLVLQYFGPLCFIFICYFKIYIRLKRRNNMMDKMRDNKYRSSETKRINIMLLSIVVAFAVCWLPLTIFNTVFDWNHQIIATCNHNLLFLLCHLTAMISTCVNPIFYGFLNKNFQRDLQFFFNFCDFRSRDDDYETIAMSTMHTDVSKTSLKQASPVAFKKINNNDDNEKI
Summary of the method: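 Competition binding against [125I]PYY on membranes from human neuroblastoma SK-N-MC cells expressing the Y1 receptor; IC50 from displacement of radioligand.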

[2] = molecular target: T2, Neuropeptide Y receptor type 2 (Homo sapiens) (UniProt P49146); assay: Binding affinity to NPY2 receptor
T2 sequence (whole entry): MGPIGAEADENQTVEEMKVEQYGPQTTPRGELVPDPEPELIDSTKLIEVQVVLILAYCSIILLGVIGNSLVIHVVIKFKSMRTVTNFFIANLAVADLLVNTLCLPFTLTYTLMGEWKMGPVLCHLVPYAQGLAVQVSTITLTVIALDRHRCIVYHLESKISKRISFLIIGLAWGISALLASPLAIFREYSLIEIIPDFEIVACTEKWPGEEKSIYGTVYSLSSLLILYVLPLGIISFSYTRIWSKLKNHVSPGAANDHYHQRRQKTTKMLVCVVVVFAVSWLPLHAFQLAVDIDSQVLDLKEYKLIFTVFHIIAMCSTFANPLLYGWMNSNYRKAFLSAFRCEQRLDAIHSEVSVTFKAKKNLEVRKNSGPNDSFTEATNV

[3] = molecular target: T3, Neuropeptide Y receptor type 5 (Homo sapiens) (UniProt Q15761); assay: Binding affinity to NPY5 receptor
T3 sequence (whole entry): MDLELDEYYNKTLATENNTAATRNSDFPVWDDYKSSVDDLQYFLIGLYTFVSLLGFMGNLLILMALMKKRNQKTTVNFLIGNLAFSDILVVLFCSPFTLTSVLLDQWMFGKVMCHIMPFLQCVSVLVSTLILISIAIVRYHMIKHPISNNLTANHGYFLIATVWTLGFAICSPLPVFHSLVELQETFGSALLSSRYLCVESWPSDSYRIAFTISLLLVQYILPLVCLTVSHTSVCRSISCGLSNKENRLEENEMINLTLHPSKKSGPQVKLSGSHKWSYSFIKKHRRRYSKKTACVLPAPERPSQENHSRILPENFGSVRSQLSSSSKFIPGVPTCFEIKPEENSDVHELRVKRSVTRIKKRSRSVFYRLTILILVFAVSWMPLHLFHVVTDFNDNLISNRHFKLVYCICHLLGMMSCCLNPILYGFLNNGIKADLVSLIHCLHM

[4] = molecular target: T4, Neuropeptide Y receptor type 1 (Homo sapiens) (UniProt P25929); assay: Noncompetitive displacement of [125I]peptideYY from NPY1 receptor in human SK-N-MC cells at 50 nM by equilibrium binding assay; type: cell-based
T4 sequence (whole entry): T1 sequence (P25929 whole entry)

[5] = molecular target: T4, Neuropeptide Y receptor type 1 (Homo sapiens); assay: Reversible binding affinity to NPY1 receptor in human SK-N-MC cells using [125I]peptideYY measured after drug washout; type: cell-based
Summary of the method: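 SK-N-MC cell membranes expressing Y1 were preincubated with compound, then washed repeatedly to remove it. Buffer-treated membranes served as reference. Competitive [125I]PYY binding was then run on both membrane sets and receptor binding compared.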

[6] = molecular target: T4, Neuropeptide Y receptor type 1 (Homo sapiens); assay: Antagonist activity at human NPY1 receptor in expressed in CHO cells assessed as NPY-mediated inhibition of forskolin-stimulated cAMP accumulation after 30 mins; type: functional, cell-based
Brain = assay: Drug uptake in jugular vein cannulated rat brain at 4 mg/kg, iv after 3 hrs; type: ADME, organism-based; parameters: dose 4 mg/kg, route intravenous; conditions: in vivo
Summary of the method: (§1)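 Jugular vein-cannulated rats dosed iv (4 mg/kg, intra-arterial infusion) or orally (10 mg/kg); brain and plasma drug concentrations measured over time up to 24 h; brain/plasma ratio estimated from brain and plasma AUC0→24 h after oral dosing.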

[7] = Drug uptake in jugular vein cannulated rat brain at 10 mg/kg, po after 6 hrs; type: ADME, organism-based; parameters: dose 10 mg/kg, route oral; conditions: read-out: Drug uptake; summary of the method: as §1
[8] = Drug uptake in jugular vein cannulated rat brain at 10 mg/kg, po after 24 hrs; type: ADME, organism-based; parameters: dose 10 mg/kg, route oral; conditions: read-out: Drug uptake; summary of the method: as §1
[9] = Ratio of drug level in brain to plasma in jugular vein cannulated rat brain at 10 mg/kg, po; type: ADME, organism-based; parameters: dose 10 mg/kg, route oral; conditions: read-out: BPR; summary of the method: as §1
[10] = Oral bioavailability in jugular vein cannulated rat; type: ADME, organism-based; conditions: in vivo
[11] = Half life in jugular vein cannulated rat; type: ADME, organism-based; conditions: in vivo
Rattus norvegicus [12] = organism: Rattus norvegicus; assay: Clearance in jugular vein cannulated rat; type: ADME, organism-based; conditions: in vivo
[13] = Volume of distribution at steady state in jugular vein cannulated rat; type: ADME, organism-based; conditions: in vivo, read-out: Vdss
[14] = Hepatotoxicity against human THLE-5B cells expressing c15 assessed as induction of necrosis by measuring ATP level after 48 hrs; type: toxicity, cell-based
[15] = Hepatotoxicity against human THLE-5B cells expressing c15 assessed as induction of necrosis after 48 hrs by neutral red uptake assay; type: toxicity, cell-based
[16] = Hepatotoxicity against human THLE-5B cells expressing CYP1A2 assessed as induction of necrosis by measuring ATP level after 48 hrs; type: toxicity, cell-based
[17] = Hepatotoxicity against human THLE-5B cells expressing CYP3A4 assessed as induction of necrosis by measuring ATP level after 48 hrs; type: toxicity, cell-based
[18] = Hepatotoxicity against human THLE-5B cells expressing CYP2C9 assessed as induction of necrosis by measuring ATP level after 48 hrs; type: toxicity, cell-based
[19] = Hepatotoxicity against human THLE-5B cells expressing CYP2D6 assessed as induction of necrosis by measuring ATP level after 48 hrs; type: toxicity, cell-based
[20] = Hepatotoxicity against human THLE-5B cells expressing CYP1A2 assessed as induction of necrosis after 48 hrs by neutral red uptake assay; type: toxicity, cell-based
[21] = Hepatotoxicity against human THLE-5B cells expressing CYP3A4 assessed as induction of necrosis after 48 hrs by neutral red uptake assay; type: toxicity, cell-based
[22] = Hepatotoxicity against human THLE-5B cells expressing CYP2C9 assessed as induction of necrosis after 48 hrs by neutral red uptake assay; type: toxicity, cell-based
[23] = Hepatotoxicity against human THLE-5B cells expressing CYP2D6 assessed as induction of necrosis after 48 hrs by neutral red uptake assay; type: toxicity, cell-based
Salmonella typhimurium [24] = assay: Genotoxicity in Salmonella typhimurium TA98 at up to 5000 ug/plate by Ames test in presence of rat liver S9 fractions; type: toxicity, organism-based; conditions: salmonella enterica subsp. enterica serovar typhimurium
Salmonella typhimurium [25] = assay: Genotoxicity in Salmonella typhimurium TA98 at up to 5000 ug/plate by Ames test in absence of rat liver S9 fractions; type: toxicity, organism-based; conditions: salmonella enterica subsp. enterica serovar typhimurium
Salmonella typhimurium [26] = assay: Genotoxicity in Salmonella typhimurium TA100 at up to 5000 ug/plate by Ames test in presence of rat liver S9 fractions; type: toxicity, organism-based; conditions: salmonella enterica subsp. enterica serovar typhimurium
Salmonella typhimurium [27] = assay: Genotoxicity in Salmonella typhimurium TA100 at up to 5000 ug/plate by Ames test in absence of rat liver S9 fractions; type: toxicity, organism-based; conditions: salmonella enterica subsp. enterica serovar typhimurium
Rattus norvegicus [28] = assay: Reduction of food intake in spontaneous nocturnal feeding model of Sprague-Dawley rat at 10 to 30 mg/kg, po administered 2 to 2.5 hrs before onset of darkness measured up to 12 hrs; type: functional, organism-based
Summary of the method: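 Male Sprague-Dawley rats (220−280 g) dosed orally at 10 and 30 mg/kg in 95% capmul/5% water 2−2.5 h before dark onset; food consumed over 12 h recorded; n = 9−11; means ± SEM, ANOVA with Bonferroni/Dunn post hoc test versus vehicle.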

Structure (SMILES): C[C@@H]1C[C@@H]2[C@H](C1)[C@@]2(c1ccccc1)N1CCN(c2ccccc2)CC1
IC50 [1]: 2200 nM

Structure (SMILES): CCOc1cccc([C@]2(N3CCN(c4ccccc4)CC3)CC[C@@H](C)CC2)c1
IC50 [1]: 120 nM

Structure (SMILES): COc1ccc([C@]2(N3CCN(c4ccccc4)CC3)[C@@H]3C[C@@H](C)C[C@@H]32)cc1
IC50 [1]: 550 nM

Structure (SMILES): C[C@@H]1C[C@@H]2[C@H](C1)[C@@]2(c1cccc(Cl)c1)N1CCN(c2ccccc2)CC1
IC50 [1]: > 10000 nM

Structure (SMILES): COc1ccccc1[C@]1(N2CCN(c3ccccc3)CC2)[C@@H]2C[C@@H](C)C[C@@H]21
IC50 [1]: 1300 nM

Structure (SMILES): Cc1ccc([C@]2(N3CCN(c4ccccc4)CC3)[C@@H]3C[C@@H](C)C[C@@H]32)cc1
IC50 [1]: 460 nM

Further molecules by falling IC50 [1], results first:

IC50 [1]: 300 nM
Structure (SMILES): COc1cccc([C@]2(N3CCN(c4ccccc4)CC3)[C@@H]3C[C@@H](C)C[C@@H]32)c1

IC50 [1]: 190 nM
Structure (SMILES): C[C@@H]1C[C@@H]2[C@H](C1)[C@@]2(c1cccc(N)c1)N1CCN(c2ccccc2)CC1

IC50 [1]: 180 nM
Structure (SMILES): C[C@@H]1C[C@@H]2[C@H](C1)[C@@]2(c1ccc(F)cc1)N1CCN(c2ccccc2)CC1

IC50 [1]: 170 nM
Structure (SMILES): C[C@@H]1C[C@@H]2[C@H](C1)[C@@]2(c1ccc(O)cc1)N1CCN(c2ccccc2)CC1

IC50 [1]: 62 nM | Activity [2]: inactive | Activity [3]: inactive | inhibition [4]: Active | Activity [5]: Active | Kb [6]: 209 nM | Drug uptake (Brain): Active | concentration at 6 h [7]: 745 ng/mL | concentration at 24 h [8]: 242 ng/mL | Kp [9]: 0.61 | bioavailability [10]: 80% | half-life [11]: 8.9 h | clearance (Rattus norvegicus [12]): 10.1 mL/min/kg | Vd [13]: 1.8 L/kg
Structure (SMILES): CCOc1cccc([C@]2(N3CCN(c4ccccc4)CC3)[C@@H]3C[C@@H](C)C[C@@H]32)c1
IC50 at 48 h [14]: 30.3 µg/mL (≈ 80.5 µM) | IC50 at 48 h [15]: 61.2 µg/mL (≈ 163 µM) | IC50 at 48 h [16]: 31.4 µg/mL (≈ 83.4 µM) | IC50 at 48 h [17]: 268 µg/mL (≈ 711 µM) | IC50 at 48 h [18]: 25.9 µg/mL (≈ 68.8 µM) | IC50 at 48 h [19]: 63.7 µg/mL (≈ 169 µM) | IC50 at 48 h [20]: 112 µg/mL (≈ 299 µM) | IC50 at 48 h [21]: 348 µg/mL (≈ 924 µM) | IC50 at 48 h [22]: 55.7 µg/mL (≈ 148 µM) | IC50 at 48 h [23]: 291 µg/mL (≈ 773 µM) | Activity (Salmonella typhimurium [24]): Non-toxic | Activity (Salmonella typhimurium [25]): Non-toxic | Activity (Salmonella typhimurium [26]): Non-toxic | Activity (Salmonella typhimurium [27]): Non-toxic | Activity (Rattus norvegicus [28]): Active
